In brackets after ≈: the same amount, converted by molar mass. Activity calls are given as the source filed them. The rule behind the calls is not given here.
Legend:
[1] = test system: Mycobacterium tuberculosis; assay: Antimycobacterial activity against Mycobacterium tuberculosis H37Rv CNCTC My 331/88 after 14 days; type: functional; settings: H37Rv CNCTC My 331/88, 336 h
In short: (§1)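 M. tuberculosis strains (H37Rv and clinical MDR/XDR isolates) tested by microdilution in Šula's semisynthetic medium. Compounds were dissolved in DMSO and tested at 32 to 0.03 µM in twofold steps. Inoculum was a 1.0 McFarland suspension diluted 10-3. Plates were incubated at 37 °C and read at 14 and 21 days.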

[2] = test system: Mycobacterium tuberculosis; assay: Antimycobacterial activity against Mycobacterium tuberculosis H37Rv CNCTC My 331/88 after 21 days; type: functional; settings: H37Rv CNCTC My 331/88, 504 h; in short: as §1
Mycobacterium avium [3] = assay: Antimycobacterial activity against Mycobacterium avium CNCTC My 330/88 after 14 days; type: functional; settings: CNCTC My 330/88, 336 h
In short: (§2)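 M. avium was tested by microdilution in Šula's semisynthetic medium, with compounds dissolved in DMSO and serially diluted from 1000 down to 1. Inoculum was a 1.0 McFarland suspension diluted 10-5. Plates were incubated at 37 °C and read at 14 and 21 days. […] Isoniazid and rifampicin served as standards.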

Mycobacterium avium [4] = assay: Antimycobacterial activity against Mycobacterium avium CNCTC My 330/88 after 21 days; type: functional; settings: CNCTC My 330/88, 504 h; in short: as §2
Mycobacterium kansasii [5] = assay: Antimycobacterial activity against Mycobacterium kansasii CNCTC My 235/80 after 7 days; type: functional; settings: CNCTC My 235/80, 168 h
In short: (§3)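 Microdilution in Šula's semisynthetic medium; compounds in DMSO at 32–0.03 µM. Inoculum from 1.0 McFarland suspension diluted 10-4. […] Isoniazid and rifampicin as reference drugs.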

Mycobacterium kansasii [6] = assay: Antimycobacterial activity against Mycobacterium kansasii CNCTC My 235/80 after 14 days; type: functional; settings: CNCTC My 235/80, 336 h; in short: as §3
Mycobacterium kansasii [7] = assay: Antimycobacterial activity against Mycobacterium kansasii CNCTC My 235/80 after 21 days; type: functional; settings: CNCTC My 235/80, 504 h; in short: as §3
Mycobacterium kansasii [8] = assay: Antimycobacterial activity against Mycobacterium kansasii 6509/96 after 7 days; type: functional; settings: 6509/96, 168 h; in short: as §3
Mycobacterium kansasii [9] = assay: Antimycobacterial activity against Mycobacterium kansasii 6509/96 after 14 days; type: functional; settings: 6509/96, 336 h; in short: as §3
Mycobacterium kansasii [10] = assay: Antimycobacterial activity against Mycobacterium kansasii 6509/96 after 21 days; type: functional; settings: 6509/96, 504 h; in short: as §3
Staphylococcus aureus [11] = assay: Antibacterial activity against Staphylococcus aureus subsp. aureus ATCC 29213 CCM 4223 at highest concentration measured after 24 to 48 hrs by alamar blue dye based broth microdilution assay; type: functional, organism-based
Staphylococcus aureus [12] = assay: Antibacterial activity against methicillin-resistant Staphylococcus aureus subsp. aureus ATCC 43300 CCM 4750 at highest concentration measured after 24 to 48 hrs by alamar blue dye based broth microdilution assay; type: functional, organism-based
[13] = test system: Staphylococcus epidermidis; assay: Antibacterial activity against Staphylococcus epidermidis at highest concentration measured after 24 to 48 hrs by alamar blue dye based broth microdilution assay; type: functional, organism-based
Enterococcus faecalis = assay: Antibacterial activity against Enterococcus faecalis ATCC 29212 CCM 4224 at highest concentration measured after 24 to 48 hrs by alamar blue dye based broth microdilution assay; type: functional, organism-based
Escherichia coli = assay: Antibacterial activity against Escherichia coli ATCC 25922 CCM 3954 at highest concentration measured after 24 to 48 hrs by alamar blue dye based broth microdilution assay; type: functional, organism-based
Klebsiella pneumoniae = assay: Antibacterial activity against Klebsiella pneumoniae at highest concentration measured after 24 to 48 hrs by alamar blue dye based broth microdilution assay; type: functional, organism-based
Serratia marcescens = assay: Antibacterial activity against Serratia marcescens at highest concentration measured after 24 to 48 hrs by alamar blue dye based broth microdilution assay; type: functional, organism-based
Pseudomonas aeruginosa = assay: Antibacterial activity against Pseudomonas aeruginosa ATCC 27853 CCM 3955 at highest concentration measured after 24 to 48 hrs by alamar blue dye based broth microdilution assay; type: functional, organism-based
Candida albicans = assay: Antifungal activity against Candida albicans ATCC 24433 CCM 8320 at highest concentration measured after 24 to 48 hrs by alamar blue dye based broth microdilution assay; type: functional, organism-based
Pichia kudriavzevii = assay: Antifungal activity against Candida krusei ATCC 6258 CCM8271 at highest concentration measured after 24 to 48 hrs by alamar blue dye based broth microdilution assay; type: functional, organism-based
Candida parapsilosis = assay: Antifungal activity against Candida parapsilosis ATCC 22019 CCM 8260 at highest concentration measured after 24 to 48 hrs by alamar blue dye based broth microdilution assay; type: functional, organism-based
Candida tropicalis = assay: Antifungal activity against Candida tropicalis ATCC 750 CCM 8264 at highest concentration measured after 24 to 48 hrs by alamar blue dye based broth microdilution assay; type: functional, organism-based
Aspergillus fumigatus = assay: Antifungal activity against Aspergillus fumigatus ATCC 204305 at highest concentration measured after 24 to 48 hrs by alamar blue dye based broth microdilution assay; type: functional, organism-based
Aspergillus flavus = assay: Antifungal activity against Aspergillus flavus CCM 8363 at highest concentration measured after 24 to 48 hrs by alamar blue dye based broth microdilution assay; type: functional, organism-based
Lichtheimia corymbifera = assay: Antifungal activity against Lichtheimia corymbifera CCM 8077 at highest concentration measured after 24 to 48 hrs by alamar blue dye based broth microdilution assay; type: functional, organism-based
[14] = test system: Trichophyton interdigitale; assay: Antifungal activity against Trichophyton interdigitale ATCC 9533 CCM 8377 at highest concentration measured after 72 to 120 hrs by alamar blue dye based broth microdilution assay; type: functional

Structure (SMILES)	MIC99 [1] [µM]	MIC99 [2] [µM]	MIC99 (Mycobacterium avium [3]) [µM]	MIC99 (Mycobacterium avium [4]) [µM]	MIC99 (Mycobacterium kansasii [5]) [µM]	MIC99 (Mycobacterium kansasii [6]) [µM]	MIC99 (Mycobacterium kansasii [7]) [µM]	MIC99 (Mycobacterium kansasii [8]) [µM]	MIC99 (Mycobacterium kansasii [9]) [µM]	MIC99 (Mycobacterium kansasii [10]) [µM]	Activity (Staphylococcus aureus [11])	Activity (Staphylococcus aureus [12])	Activity [13]	Activity (Enterococcus faecalis)	Activity (Escherichia coli)	Activity (Klebsiella pneumoniae)	Activity (Serratia marcescens)	Activity (Pseudomonas aeruginosa)	Activity (Candida albicans)	Activity (Pichia kudriavzevii)	further results
O=[N+]([O-])c1cc(CSc2nnc(C3CCCCC3)n2Cc2ccccc2)cc([N+](=O)[O-])c1	2 (≈ 0.907 µg/mL)	4 (≈ 1.81 µg/mL)	250 (≈ 113 µg/mL)	250 (≈ 113 µg/mL)	4 (≈ 1.81 µg/mL)	4 (≈ 1.81 µg/mL)	4 (≈ 1.81 µg/mL)	4 (≈ 1.81 µg/mL)	4 (≈ 1.81 µg/mL)	4 (≈ 1.81 µg/mL)	inactive	inactive	inactive	inactive	inactive	inactive	inactive	inactive	inactive	inactive	Activity (Candida parapsilosis): inactive; Activity (Candida tropicalis): inactive; Activity (Aspergillus fumigatus): inactive; Activity (Aspergillus flavus): inactive; Activity (Lichtheimia corymbifera): inactive; Activity [14]: inactive
O=[N+]([O-])c1cc(CSc2nnc(-c3ccccc3)n2Cc2ccccc2)cc(C(F)(F)F)c1	16 (≈ 7.53 µg/mL)	32 (≈ 15.1 µg/mL)	250 (≈ 118 µg/mL)	250 (≈ 118 µg/mL)	> 32	> 32	> 32	> 32	> 32	> 32	inactive	inactive	inactive	inactive	inactive	inactive	inactive	inactive	inactive	inactive	Activity (Candida parapsilosis): inactive; Activity (Candida tropicalis): inactive; Activity (Aspergillus fumigatus): inactive; Activity (Aspergillus flavus): inactive; Activity (Lichtheimia corymbifera): inactive; Activity [14]: inactive
O=[N+]([O-])c1cc(Cn2c(SCc3ccccc3)nnc2-c2ccccc2)cc([N+](=O)[O-])c1	8 (≈ 3.58 µg/mL)	16 (≈ 7.16 µg/mL)	> 1000	> 1000	4 (≈ 1.79 µg/mL)	8 (≈ 3.58 µg/mL)	16 (≈ 7.16 µg/mL)	8 (≈ 3.58 µg/mL)	16 (≈ 7.16 µg/mL)	16 (≈ 7.16 µg/mL)	inactive	inactive	inactive	inactive	inactive	inactive	inactive	inactive	inactive	inactive	Activity (Candida parapsilosis): inactive; Activity (Candida tropicalis): inactive; Activity (Aspergillus fumigatus): inactive; Activity (Aspergillus flavus): inactive; Activity (Lichtheimia corymbifera): inactive; Activity [14]: inactive
COc1ccc(-c2nnc(SCc3cc([N+](=O)[O-])cc([N+](=O)[O-])c3)n2Cc2ccccc2)cc1	4 (≈ 1.91 µg/mL)	4 (≈ 1.91 µg/mL)	250 (≈ 119 µg/mL)	250 (≈ 119 µg/mL)	4 (≈ 1.91 µg/mL)	8 (≈ 3.82 µg/mL)	8 (≈ 3.82 µg/mL)	8 (≈ 3.82 µg/mL)	8 (≈ 3.82 µg/mL)	8 (≈ 3.82 µg/mL)	inactive	inactive	inactive	inactive	inactive	inactive	inactive	inactive	inactive	inactive	Activity (Candida parapsilosis): inactive; Activity (Candida tropicalis): inactive; Activity (Aspergillus fumigatus): inactive; Activity (Aspergillus flavus): inactive; Activity (Lichtheimia corymbifera): inactive; Activity [14]: inactive
COc1ccc(-c2nnc(SCc3cc([N+](=O)[O-])cc(C(F)(F)F)c3)n2Cc2ccccc2)cc1	32 (≈ 16 µg/mL)	> 32	250 (≈ 125 µg/mL)	250 (≈ 125 µg/mL)	32 (≈ 16 µg/mL)	> 32	> 32	> 32	> 32	> 32	inactive	inactive	inactive	inactive	inactive	inactive	inactive	inactive	inactive	inactive	Activity (Candida parapsilosis): inactive; Activity (Candida tropicalis): inactive; Activity (Aspergillus fumigatus): inactive; Activity (Aspergillus flavus): inactive; Activity (Lichtheimia corymbifera): inactive; Activity [14]: inactive
CCCCCCCCCCCCn1c(SCc2cc([N+](=O)[O-])cc([N+](=O)[O-])c2)nnc1-c1ccccc1	2 (≈ 1.05 µg/mL)	4 (≈ 2.1 µg/mL)	250 (≈ 131 µg/mL)	250 (≈ 131 µg/mL)	2 (≈ 1.05 µg/mL)	2 (≈ 1.05 µg/mL)	4 (≈ 2.1 µg/mL)	2 (≈ 1.05 µg/mL)	4 (≈ 2.1 µg/mL)	4 (≈ 2.1 µg/mL)	inactive	inactive	inactive	inactive	inactive	inactive	inactive	inactive	inactive	inactive	Activity (Candida parapsilosis): inactive; Activity (Candida tropicalis): inactive; Activity (Aspergillus fumigatus): inactive; Activity (Aspergillus flavus): inactive; Activity (Lichtheimia corymbifera): inactive; Activity [14]: inactive
O=[N+]([O-])c1cc(CSc2nnc(-c3ccc(O)cc3)n2Cc2ccccc2)cc([N+](=O)[O-])c1	16 (≈ 7.42 µg/mL)	16 (≈ 7.42 µg/mL)	250 (≈ 116 µg/mL)	250 (≈ 116 µg/mL)	8 (≈ 3.71 µg/mL)	16 (≈ 7.42 µg/mL)	16 (≈ 7.42 µg/mL)	8 (≈ 3.71 µg/mL)	16 (≈ 7.42 µg/mL)	16 (≈ 7.42 µg/mL)	inactive	inactive	inactive	inactive	inactive	inactive	inactive	inactive	inactive	inactive	Activity (Candida parapsilosis): inactive; Activity (Candida tropicalis): inactive; Activity (Aspergillus fumigatus): inactive; Activity (Aspergillus flavus): inactive; Activity (Lichtheimia corymbifera): inactive; Activity [14]: inactive
O=[N+]([O-])c1cc(-c2nnc(SCc3ccccc3)n2Cc2ccc(Cl)cc2Cl)cc([N+](=O)[O-])c1	2 (≈ 1.03 µg/mL)	2 (≈ 1.03 µg/mL)	16 (≈ 8.26 µg/mL)	16 (≈ 8.26 µg/mL)	2 (≈ 1.03 µg/mL)	4 (≈ 2.07 µg/mL)	4 (≈ 2.07 µg/mL)	4 (≈ 2.07 µg/mL)	4 (≈ 2.07 µg/mL)	4 (≈ 2.07 µg/mL)	inactive	inactive	inactive	inactive	inactive	inactive	inactive	inactive	inactive	inactive	Activity (Candida parapsilosis): inactive; Activity (Candida tropicalis): inactive; Activity (Aspergillus fumigatus): inactive; Activity (Aspergillus flavus): inactive; Activity (Lichtheimia corymbifera): inactive; Activity [14]: inactive
